Assay outcomes (PubChem)
Compounds with a hit are over-represented: about 4.1% of the library has one in this group of screens.
MrgX1 ag = agonists of human MrgX1 receptor, primary screen, HEK293 cells, Fluo-4 calcium flux. Mas-related G-protein coupled receptor member X1 (Homo sapiens), Q96LB2. Fluo-4 calcium fluorescence, agonist mode; stronger effect = higher value. B-score at 10 µM. 310,000 tested, 0.44% active. AID 588627, 2011;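 active means calcium response B-score plate-corrected fluorescence ratio at least 3 library SD, with starting fluorescence B-score inside 5 SD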
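Test system: HEK293 cells stably expressing human MrgX1 receptor; Input: fifteen thousand cells per well; Dosing: compound delivered in addition one of three; Schedule: overnight seeding, then 1 h dark dye loading; Technique: Fluo-4 NW calcium fluorescence; Measure: B-scored fluorescence response ratio; Controls: positive and negative controls per plate.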
MrgX1 PAM = positive allosteric modulators of MrgX1, primary screen, HEK293 cells, Fluo-4 calcium flux. Mas-related G-protein coupled receptor member X1 (Homo sapiens), Q96LB2. FDSS; stronger effect = higher value. B-score at 10 µM. 310,000 tested, 0.63% active. AID 588675, 2011;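 active means plate-corrected calcium response at least 3 library SD above typical, normal starting fluorescence, not activating the receptor alone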;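 further: compound read alongside a low EC10 to EC30 dose of BAM8-22 agonist; peak minus trough fluorescence over baseline measured at the second addition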
Kir21 inh = inhibitors of mouse Kir2.1 inward-rectifier potassium channel; Inward rectifier potassium channel 2 (Mus musculus), P35561; HEK293-Kir2.1, FluxOR thallium flux fluorescence; stronger effect = lower value; B-score at 10 µM; 310,000 tested, 0.85% active;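 active means fluorescence ratio B-score at or below minus 3 SD of library scores, with starting-brightness B-score within 2 SD, cut at about -4.2 in these data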;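 further: channel flux triggered by added potassium and thallium sulfate stimulus; B-score of peak minus minimum fluorescence over baseline after thallium stimulus; more negative B-score means stronger Kir2.1 block with less thallium influx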
Target sequence (P35561 whole entry, looked up): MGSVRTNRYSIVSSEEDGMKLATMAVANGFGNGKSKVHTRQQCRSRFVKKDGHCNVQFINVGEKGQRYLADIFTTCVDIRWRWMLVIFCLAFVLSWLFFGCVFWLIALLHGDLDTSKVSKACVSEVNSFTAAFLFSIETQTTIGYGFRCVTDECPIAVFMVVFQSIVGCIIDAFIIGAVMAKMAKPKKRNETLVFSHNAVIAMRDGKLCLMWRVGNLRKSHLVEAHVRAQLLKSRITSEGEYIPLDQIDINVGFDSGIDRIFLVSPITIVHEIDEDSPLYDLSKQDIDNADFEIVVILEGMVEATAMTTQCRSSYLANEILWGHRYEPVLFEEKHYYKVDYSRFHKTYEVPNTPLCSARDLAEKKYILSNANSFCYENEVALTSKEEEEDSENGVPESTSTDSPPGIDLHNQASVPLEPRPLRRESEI
MrgX1 antagonist = antagonists of human MrgX1 receptor, primary screen, HEK293 cells, Fluo-4 calcium flux; Mas-related G-protein coupled receptor member X1 (Homo sapiens), Q96LB2; BAM8-22 antagonism; stronger effect = lower value; B-score at 10 µM; 310,000 tested, 1.3% active; AID 588676, 2011;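 active means calcium-response B-score plate-corrected more than 3 library SD below zero, starting fluorescence within 5 deviations, no agonist response on first addition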;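 further: peak minus trough fluorescence over baseline after final BAM8-22 challenge near maximal dose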
RGS4 inh = RGS4 inhibitors, primary screen, cell-based, HEK293 M3R inducible RGS4, calcium flux | 310,000 tested, 0.45% active | AID 463165, 2010 | Fluo-4 calcium flux; stronger effect = higher value; triggered by carbachol at its EC20 | B-score at 10 µM | Regulator of G-protein signaling 4 (Homo sapiens), P49798;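 active means B-score, a plate-corrected calcium signal, over three deviations above library mean, with baseline fluorescence within five deviations of library mean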;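 further: RGS4 expression induced by doxycycline in cells with stable M3 receptor; B-score is computed from the integrated fluorescence ratio over baseline after carbachol; higher B-score means a larger calcium signal and so more RGS4 inhibition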
Target sequence (P49798 whole entry, looked up): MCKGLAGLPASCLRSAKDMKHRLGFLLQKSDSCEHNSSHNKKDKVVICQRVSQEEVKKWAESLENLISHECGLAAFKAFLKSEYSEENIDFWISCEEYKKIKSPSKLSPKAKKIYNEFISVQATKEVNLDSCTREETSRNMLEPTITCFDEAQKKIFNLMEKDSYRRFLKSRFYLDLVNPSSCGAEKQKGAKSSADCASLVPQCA
RGS4 pot = RGS4 potentiators or activators, primary screen, cell-based, HEK293 M3R inducible RGS4, calcium flux. carbachol calcium flux Fluo4; stronger effect = lower value. B-score at 10 µM. 310,000 tested, 0.92% active;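 active means B-score of the integrated calcium signal more than 4 SD below the library mean, with starting fluorescence not abnormally high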;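 further: negative B-score means reduced calcium response which marks RGS4 activation or potentiation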
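Assay system: HEK293 FlpIn-TREx cells, stable M3R, doxycycline-inducible RGS4 / Probe or stimulus: carbachol, ECmax concentration / Times: overnight RGS4 induction, 30 min dye load 37 °C, 20 min compound RT / Signal: kinetic calcium fluorescence imaging with Fluo4-AM dye, 2 µM / Measure: Agonist-evoked peak-minus-minimum fluorescence over baseline, integrated ratio, B score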
MrgX1 ant reconf = MrgX1 receptor antagonists, duplicate retest, confirmation, HEK293 cells, Fluo-4 calcium flux | shares compounds with MrgX1 antagonist | remaining BAM8-22 calcium response % of control (stronger effect = lower value), % at 10 µM | BAM8-22 calcium flux; stronger effect = lower value | AID 602420, 2012 | 2,300 tested, 19% active;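 active means remaining agonist calcium response no higher than 100% minus 3 SD of agonist-only control wells, with starting fluorescence near control levels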;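 further: agonist BAM8-22 given at a near maximal EC90 to ECmax level; peak minus minimum fluorescence divided by baseline after agonist addition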
HEK293 Ca flux = nonspecific calcium signal in parental HEK293, confirmation, counter-screen for MrgX1 antagonist project, parental HEK293 cells, Fluo-4 calcium flux. shares compounds with MrgX1 antagonist. Fluo-4 calcium fluorescence, FDSS. fluorescence ratio F(max-min)/F0 at 10 µM. 4,000 tested, 2% active. AID 624111, 2012;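 active means duplicate-averaged calcium fluorescence ratio at least three times the standard deviation of buffer wells, a nonspecific response in parental cells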
HEK293 Ca counter = calcium response in parental HEK293 cells, primary screen, counter-screen for MrgX1 allosteric activator project, cell-based, Fluo-4 calcium flux, duplicate. shares compounds with MrgX1 antagonist. Fluo-4 fluorescence ratio; stronger effect = higher value. fluorescence ratio F(max-min)/F0 at 10 µM. 4,000 tested, 0.4% active. AID 624114, 2012;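 active means calcium fluorescence ratio, averaged over duplicates, at least 3 SD of the buffer-well ratio, meaning a nonspecific response in receptor-free cells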;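 further: untransfected parental HEK293 lacking MrgX1 used as counterscreen for MrgX1 allosteric activators; fluorescence change taken during the second addition on a kinetic imager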
HEK293 Ca cntr2 = calcium response in parental HEK293 cells, primary screen, counter-screen for MrgX1 agonist project, cell-based, Fluo-4 calcium flux, duplicate, agonist mode | AID 624115, 2012 | shares compounds with MrgX1 antagonist | fluorescence ratio F(max-min)/F0 at 10 µM | Fluo-4 calcium fluorescence (FDSS); stronger effect = higher value | 4,000 tested, 8.7% active;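 active means calcium fluorescence ratio at least three times the spread of buffer wells, meaning a non-specific response in parental cells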
The depositor's hits bear a star.

Screening N/C(Cc1ccc(Cl)cc1Cl)=N\OC(=O)Cc1cccs1 returned MrgX1 ag inactive, MrgX1 PAM inactive, Kir21 inh -0.47, MrgX1 antagonist inactive, RGS4 inh inactive and RGS4 pot inactive.
For CCOc1ccc(N2C(=O)CC(N(CCc3ccc(OC)cc3)C(=O)c3cccc(F)c3)C2=O)cc1 (centres undefined) the results were MrgX1 ag inactive, MrgX1 PAM inactive, Kir21 inh 0.39, MrgX1 antagonist inactive, RGS4 inh inactive and RGS4 pot inactive.
`COc1ccc(S(=O)(=O)n2cnc3cc(C)c(C)cc32)cc1` gave MrgX1 ag inactive, MrgX1 PAM inactive, Kir21 inh -1.7, MrgX1 antagonist inactive, RGS4 inh inactive and RGS4 pot inactive.
For O=S(=O)(c1cccc2cccnc12)N1CCCCC1 the results were MrgX1 ag inactive, MrgX1 PAM inactive, Kir21 inh 0.14, MrgX1 antagonist inactive, RGS4 inh inactive and RGS4 pot inactive.
`C=CCNC(=O)CSc1nc2sccc2c(=O)n1-c1ccccc1` gave MrgX1 ag inactive, MrgX1 PAM inactive, Kir21 inh -0.98, MrgX1 antagonist -5.1*, RGS4 inh inactive, RGS4 pot inactive, MrgX1 ant reconf inactive, HEK293 Ca flux inactive, HEK293 Ca counter inactive and HEK293 Ca cntr2 inactive.
Cc1occc1C(=O)N/N=C/c1ccc(-c2ccccc2)cc1 was read as MrgX1 ag inactive, MrgX1 PAM inactive, Kir21 inh -1.3, MrgX1 antagonist inactive, RGS4 inh inactive and RGS4 pot inactive.
For COC(=O)CSc1nc(Cc2ccccc2)nc2ccccc12 the results were MrgX1 ag inactive, MrgX1 PAM inactive, Kir21 inh -2.8, MrgX1 antagonist inactive, RGS4 inh inactive and RGS4 pot inactive.
Screening Cc1cc(NC(=O)CNC(=O)C2CCCCC2)no1 returned MrgX1 ag inactive, MrgX1 PAM inactive, MrgX1 antagonist -5.3*, MrgX1 ant reconf inactive, HEK293 Ca flux inactive, HEK293 Ca counter inactive and HEK293 Ca cntr2 inactive.
`CCc1nnc(NC(=O)CSc2nc3cccnc3n2Cc2ccccc2)s1` gave MrgX1 ag inactive, MrgX1 PAM inactive, Kir21 inh -0.5, MrgX1 antagonist -5.9*, RGS4 inh inactive, RGS4 pot inactive, MrgX1 ant reconf inactive, HEK293 Ca flux inactive, HEK293 Ca counter inactive and HEK293 Ca cntr2 inactive.
For Cc1ccc(NC(=O)c2sccc2C)cc1S(=O)(=O)N(C)C the results were MrgX1 ag inactive, MrgX1 PAM inactive, Kir21 inh -2.9, MrgX1 antagonist -5.2*, RGS4 inh inactive, RGS4 pot inactive, MrgX1 ant reconf inactive, HEK293 Ca flux inactive, HEK293 Ca counter inactive and HEK293 Ca cntr2 inactive.
`Clc1ccccc1Cn1nnc2c(NCC3CC3)ncnc21` gave MrgX1 ag inactive, MrgX1 PAM inactive, Kir21 inh 2.4, MrgX1 antagonist -7.5*, RGS4 inh inactive, RGS4 pot inactive, MrgX1 ant reconf inactive, HEK293 Ca flux inactive, HEK293 Ca counter inactive and HEK293 Ca cntr2 inactive.
`CCCSc1ccc([C@H]2N[C@@](C)(C(=O)OC)[C@H]3C(=O)N(C)C(=O)[C@@H]23)cc1` gave MrgX1 ag inactive, MrgX1 PAM inactive, Kir21 inh -1.3, MrgX1 antagonist inactive, RGS4 inh inactive and RGS4 pot inactive.
Screening COc1ccccc1CNC(=O)COC(=O)C1CCN(c2ccc(C(F)(F)F)cn2)CC1 returned MrgX1 ag inactive, MrgX1 PAM inactive, Kir21 inh -0.84, MrgX1 antagonist -7.6*, RGS4 inh inactive, RGS4 pot inactive, MrgX1 ant reconf inactive, HEK293 Ca flux inactive, HEK293 Ca counter inactive and HEK293 Ca cntr2 inactive.
`COc1ccccc1N1CCN(C(=O)C2CCC(Cn3c(=S)[nH]c4ccccc4c3=O)CC2)CC1` (centres undefined) gave MrgX1 ag inactive, MrgX1 PAM inactive, Kir21 inh -0.46, MrgX1 antagonist inactive, RGS4 inh inactive and RGS4 pot inactive.
CCOC(=O)Nc1nc(-c2ccc(Cl)cc2Cl)cs1 was read as MrgX1 ag inactive, MrgX1 PAM inactive, Kir21 inh -0.36, MrgX1 antagonist -5.6*, RGS4 inh inactive, RGS4 pot inactive, MrgX1 ant reconf inactive, HEK293 Ca flux inactive, HEK293 Ca counter inactive and HEK293 Ca cntr2 inactive.
Screening COc1ccc2oc(C(=O)OCC(=O)NCc3ccccc3OC)c(C)c2c1 returned MrgX1 ag inactive, MrgX1 PAM inactive, Kir21 inh 0.64, MrgX1 antagonist -5.1*, RGS4 inh inactive, RGS4 pot inactive, MrgX1 ant reconf inactive, HEK293 Ca flux inactive, HEK293 Ca counter inactive and HEK293 Ca cntr2 inactive.
Screening COC(=O)C1=C(C)NC(=O)CC1c1ccc(F)c(Br)c1 (centres undefined) returned MrgX1 ag inactive, MrgX1 PAM inactive, Kir21 inh -1.4, MrgX1 antagonist -4.6*, RGS4 inh inactive, RGS4 pot inactive, MrgX1 ant reconf inactive, HEK293 Ca flux inactive, HEK293 Ca counter inactive and HEK293 Ca cntr2 inactive.
